The values that follow come from ChEMBL document CHEMBL3272049, “Estrogen potentiating activity of two spiro compounds having approximately similar molecular dimensions to stilbestrol” (1977).

What all share (format): functional
Holding throughout (conditions): route intraperitoneal

Experiment [1] deals with Mus musculus. Put plainly: Estrogenic activity in albino CFLP-ICI strain 1 mouse assessed as change in uterus weight at 0.1 mg/kg, ip qd for three consecutive days measured 24 hrs post last dose (reference value: 6.9 +/- 0.7 mg).
The subject of experiment [2] is Mus musculus. Put plainly: Estrogenic activity in albino CFLP-ICI strain 1 mouse assessed as change in uterus weight at 10 mg/kg, ip qd for three consecutive days measured 24 hrs post last dose (reference value: 6.9 +/- 0.7 mg).
For experiment [3], the system named is Mus musculus. The experiment can be described thus: Estrogenic activity in albino CFLP-ICI strain 1 mouse assessed as uterine ratio at 0.1 mg/kg, ip qd for three consecutive days measured 24 hrs post last dose relative to body weight.
Experiment [4] relates to Mus musculus. Put plainly: Estrogenic activity in albino CFLP-ICI strain 1 mouse assessed as uterine ratio at 10 mg/kg, ip qd for three consecutive days measured 24 hrs post last dose relative to body weight.
Experiment [5] deals with Mus musculus. The experiment can be described thus: Potentiation of stilbesterol-induced estrogenic activity in albino CFLP-ICI strain 1 mouse assessed as change in uterus weight at 0.01 mg/kg, ip qd for three consecutive days measured 24 hrs post last dose relative to control. The method, boiled down:
(§1)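 Mice received stilbestrol 0.01 mg/kg together with graded doses of spiro derivative, both in arachis oil, ip once daily at 10.00 h for three consecutive days; comparison group got stilbestrol alone. Killed by cervical dislocation 24 h after final dose. Uteri dissected free of fat, blotted and weighed. Uterine ratio = uterine weight (mg)/body weight (g) × 100; mean ± SE.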

Experiment [6] deals with Mus musculus. Put plainly: Potentiation of stilbesterol-induced estrogenic activity in albino CFLP-ICI strain 1 mouse assessed as change in uterus weight at 10 mg/kg, ip qd for three consecutive days measured 24 hrs post last dose relative to control. The method, boiled down: as §1
In experiment [7] the test system is Mus musculus. The experiment can be described thus: Potentiation of stilbesterol-induced estrogenic activity in albino CFLP-ICI strain 1 mouse assessed as change in uterus weight at 0.001 mg/kg, ip qd for three consecutive days measured 24 hrs post last dose relative to control. The procedure, abridged:
as §1

Experiment [8] has as its system Mus musculus. The experiment can be described thus: Potentiation of stilbesterol-induced estrogenic activity in albino CFLP-ICI strain 1 mouse assessed as change in uterus weight at 0.1 mg/kg, ip qd for three consecutive days measured 24 hrs post last dose relative to control. The method, boiled down:
as §1

Experiment [9] relates to Mus musculus. Put plainly: Potentiation of stilbesterol-induced estrogenic activity in albino CFLP-ICI strain 1 mouse assessed as uterine ratio at 0.01 mg/kg, ip qd for three consecutive days measured 24 hrs post last dose relative to body weight. The procedure, abridged:
as §1

The subject of experiment [10] is Mus musculus. Put plainly: Potentiation of stilbesterol-induced estrogenic activity in albino CFLP-ICI strain 1 mouse assessed as uterine ratio at 10 mg/kg, ip qd for three consecutive days measured 24 hrs post last dose relative to body weight. The method, boiled down:
as §1

In experiment [11] the test system is Mus musculus. The experiment can be described thus: Potentiation of stilbesterol-induced estrogenic activity in albino CFLP-ICI strain 1 mouse assessed as uterine ratio at 0.001 mg/kg, ip qd for three consecutive days measured 24 hrs post last dose relative to body weight. The method, boiled down:
as §1

The subject of experiment [12] is Mus musculus. The experiment can be described thus: Potentiation of stilbesterol-induced estrogenic activity in albino CFLP-ICI strain 1 mouse assessed as uterine ratio at 0.1 mg/kg, ip qd for three consecutive days measured 24 hrs post last dose relative to body weight. The procedure, abridged: as §1
In experiment [13] the test system is Mus musculus. Put plainly: Estrogenic activity in albino CFLP-ICI strain 1 mouse assessed as change in uterus weight at 0.01 mg/kg, ip qd for three consecutive days measured 24 hrs post last dose (reference value: 6.9 +/- 0.7 mg).
Experiment [14] concerns Mus musculus. The experiment can be described thus: Estrogenic activity in albino CFLP-ICI strain 1 mouse assessed as uterine ratio at 0.01 mg/kg, ip qd for three consecutive days measured 24 hrs post last dose relative to body weight.

Take `O=C1CCC2(CC1)CCc1ccccc1C2=O`: the Activity is given as 10 mg with Mus musculus [1]; 6.9 mg in the experiment on Mus musculus [2]; 37.1 mg in the experiment on Mus musculus [5]; 36.5 mg in the experiment on Mus musculus [6]; 29.9 mg in the experiment with Mus musculus [7]; 30.7 mg with Mus musculus [8]. Further, the Ratio with Mus musculus [3] stood at 78; in the experiment on Mus musculus [4], 64; with Mus musculus [9] it was 377; in the experiment on Mus musculus [10], 293; in the experiment on Mus musculus [11] it was 306; in the experiment on Mus musculus [12] it was 293.

For `OC1CCC2(CC1)Cc1ccccc1C2O` (configuration not stated), the Activity in the experiment with Mus musculus [1] turned out to be 7.4 mg; in the experiment on Mus musculus [2], 9.7 mg; in the experiment on Mus musculus [5] it was 24.5 mg; in the experiment with Mus musculus [6] it was 29.2 mg. The Ratio with Mus musculus [3] worked out at 80; with Mus musculus [4], 86; with Mus musculus [9], 225; in the experiment with Mus musculus [10], 247.

Take `CC/C(=C(/CC)c1ccc(O)cc1)c1ccc(O)cc1` [DIETHYLSTILBESTROL]: in the experiment with Mus musculus [13], the Activity is 17.5 mg. The Ratio in the experiment with Mus musculus [14] is given as 167.
